Assay results from different studies.
Compare with care: the assays were run in different laboratories.
Target: Tyrosine-protein kinase ZAP-70 (ZAP70, Homo sapiens, UniProt P43403)
Sequence (P43403 1-619, as in one of the studies): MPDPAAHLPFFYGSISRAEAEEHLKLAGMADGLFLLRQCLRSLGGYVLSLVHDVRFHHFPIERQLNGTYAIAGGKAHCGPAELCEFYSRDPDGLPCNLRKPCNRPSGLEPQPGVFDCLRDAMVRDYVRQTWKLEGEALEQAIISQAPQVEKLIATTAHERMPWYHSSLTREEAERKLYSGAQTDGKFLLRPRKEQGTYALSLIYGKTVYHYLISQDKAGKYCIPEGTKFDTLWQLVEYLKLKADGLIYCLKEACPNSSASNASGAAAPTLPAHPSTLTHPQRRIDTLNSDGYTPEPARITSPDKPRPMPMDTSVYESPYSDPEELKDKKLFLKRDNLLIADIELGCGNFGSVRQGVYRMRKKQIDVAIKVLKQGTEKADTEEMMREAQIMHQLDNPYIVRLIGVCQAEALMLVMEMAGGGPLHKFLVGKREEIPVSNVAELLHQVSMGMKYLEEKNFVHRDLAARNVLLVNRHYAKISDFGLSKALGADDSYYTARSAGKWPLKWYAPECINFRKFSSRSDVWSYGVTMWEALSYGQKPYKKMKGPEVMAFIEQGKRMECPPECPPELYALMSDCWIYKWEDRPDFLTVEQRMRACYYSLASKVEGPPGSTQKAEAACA

Structure (SMILES)	assay	setting	endpoint	value
C[C@H](c1ccc(F)cc1)N(Cc1cccc(C(=O)O)c1)C(=O)c1cnc2ccccc2c1	cell-free assay, competition with immobilised ligand	1 µM	remaining binding	96%
Cc1cnc(NC2CCOCC2)nc1-n1cnc(C(=O)NC(CN)c2cc(F)cc(Cl)c2)c1 (stereo not drawn)	enzyme activity, inhibitor, radiometric	1 µM	remaining activity	115%
CCN(CC)CCNC(=O)c1c(C)[nH]c(/C=C2\C(=O)Nc3ccc(F)cc32)c1C	enzyme activity, inhibitor	1 µM	remaining activity	110%
COc1cc(Nc2cnc(C#N)c(O[C@H](C)CN(C)C)n2)ncc1-c1cnn(C)c1	enzyme activity, inhibitor, radiometric	10 µM	remaining activity	103%
CC(C)(C)c1nc2c(s1)c1nc(N)ncc1c1ccc(NS(=O)(=O)c3c(F)cccc3F)c(F)c12	enzyme activity, inhibitor, radiometric	1 µM	remaining activity	95%
Cc1ccc(Nc2nccc(N(C)c3ccc4c(C)n(C)nc4c3)n2)cc1S(N)(=O)=O	enzyme activity, inhibitor	0.5 µM	remaining activity	92.6%
Cc1[nH]c(/C=C2\C(=O)Nc3ccc(F)cc32)c(C)c1C(=O)N[C@H]1CCN(C(=O)N(C)C)C1	enzyme activity, inhibitor	1 µM	remaining activity	116%
COc1cc2ncnc(Nc3ccc(Oc4ccccc4)c(C)c3C)c2cc1OC	enzyme activity, inhibitor	1 µM	inhibition	-2%
O=C(Nc1cnn(-c2csc(C(=O)NC3COC3)c2)c1)Nc1ccccc1Cl	enzyme activity, inhibitor	5 µM	remaining activity	102%
CNC(=O)c1cc(Oc2ccc(NC(=O)Nc3ccc(Cl)c(C(F)(F)F)c3)cc2)ccn1	enzyme activity, inhibitor	10 µM	inhibition	-42%
c1nc2c(Nc3ccc4c(c3)OCCO4)nc(Nc3ccc4c(c3)OCCO4)nc2[nH]1	enzyme activity, inhibitor	10 µM	activity vs control	62%
Cc1cc(NC(=O)c2cccc3cc(-c4cccc5[nH]nc(N)c45)ccc23)ccc1F	enzyme activity, inhibitor	0.1 µM	activity vs control	109%
O=C(NS(=O)(=O)c1ccc(NCC2CCOCC2)c([N+](=O)[O-])c1)c1ccc(N2CCN(Cc3ccc(C(F)(F)F)cc3-c3ccc(Cl)cc3)CC2)cc1Oc1cnc2[nH]ccc2c1	cell-free assay, competition with immobilised ligand	1 µM	remaining binding	82%
COc1ccc(COc2ccc(Cc3cnc(N)nc3N)cc2OC)cc1	cell-free assay	0.5 µM	remaining signal	94.3%
CCCS(=O)(=O)Nc1ccc(F)c(C(=O)c2c[nH]c3ncc(-c4ccc(Cl)cc4)cc23)c1F	enzyme activity, inhibitor	1 µM	inhibition	< 10%
CCN(CC)CCNC(=O)c1c(C)[nH]c(/C=C2\C(=O)Nc3ccc(F)cc32)c1C	enzyme activity, inhibitor	0.3 µM	inhibition	2%
CNCc1ccc(-c2cc(-c3nc(-c4ccc(S(=O)(=O)C(C)C)cc4)cnc3N)on2)cc1	enzyme activity, inhibitor	2 µM	inhibition	0%
Cc1noc([C@H]2C[C@@H](c3ccc(C(F)(F)F)cc3)CN(C(=O)N3CCS(=O)(=O)C3)C2)n1	cell-free assay, competition with immobilised ligand	1 µM	remaining binding	100%
COc1cc(Cl)c(C(=O)N[C@@H](CN[C@H]2CC[C@@H](N)CC2)Cc2ccc(C#N)cc2)cc1-c1ccc(CN[C@H](C)c2ccc(C)cc2)o1	enzyme activity, inhibitor	1 µM	remaining activity	93%
FC(F)(F)Oc1cccc(-c2cnc3ccc(-c4ccncc4)nn23)c1	enzyme activity, inhibitor, radiometric	1 µM	activity vs control	116%
Cc1cc(C)c(-n2ccn3nc(-c4cccnc4)cc23)cc1NC(=O)c1cc(C#N)cc(S(F)(F)(F)(F)F)c1	cell-free assay, competition with immobilised ligand	0.1 µM	remaining binding	79.9%
CCOc1cc(-c2nncn2C)ccc1Nc1ncc2cc(C)nc(NCC(C)(C)C)c2n1	enzyme activity, inhibitor, FRET	1 µM	inhibition	< 15%
O=C(N[C@H]1CCCCC/C=C\C2C[C@@]2(C(=O)O)NC(=O)[C@@H]2C[C@@H](Oc3ccncc3)CN2C1=O)OC1CCCC1 (stereo partly drawn)	binding, competition with immobilised ligand	1 µM	remaining binding	96%
O=C1NC(=O)c2cc(Nc3ccc(F)cc3)c(Nc3ccc(F)cc3)cc21	cell-free assay	0.5 µM	remaining signal	78.8%
O=C(O)c1cc(-c2ccc(C3CCNCC3)cc2)c2ccc(-c3ccc(C(F)(F)F)cc3)cc2c1	cell-free assay, competition with immobilised ligand	1 µM	remaining binding	100%
CCN(CC)c1ccc(C2=NNC(=O)CC2C)cc1[N+](=O)[O-] (stereo not drawn)	enzyme activity, inhibitor	10 µM	remaining activity	67%
NS(=O)(=O)c1cc(NC(=O)Cc2ccccc2)ccc1Oc1cccc(Cl)c1	cell-free assay, competition with immobilised ligand	1 µM	remaining binding	87%
COc1cc2ncnc(Nc3ccc(F)c(Cl)c3)c2cc1OCCCN1CCOCC1	cell-free assay	0.5 µM	remaining signal	96.5%
C[C@@H]1CN(c2cc(-c3n[nH]c4ccc(OC5(C)CC5)cc34)ncn2)C[C@H](C)O1	cell-free assay, competition with immobilised ligand	0.1 µM	remaining binding	83%
O=C(CSc1nc2nccnc2c(=O)n1CCc1ccccc1)Nc1nccs1	enzyme activity, inhibitor	10 µM	inhibition	14%
